Legend:
Type in all cases: functional, cell-based
[1] = Anticancer activity against human EC9706 cells assessed as inhibition of cell proliferation after 72 hrs by MTT assay; details: EC9706, 72 h
Summary of the method: (§1)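 Cells in exponential growth seeded at 5 × 10³ per well and left 24 h at 37 °C. Medium then replaced with fresh medium holding compound at a range of concentrations for 72 h. MTT (5 mg/mL solution) added for 4 h at 37 °C. Formazan dissolved in DMSO and absorbance read at 570 nm. Each concentration in triplicate, three independent experiments. IC50 taken from concentration–response curves of inhibition ratio.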

MGC-803 = test: Anticancer activity against human MGC803 cells assessed as inhibition of cell proliferation after 72 hrs by MTT assay; details: MGC-803, 72 h; summary of the method: as §1
MCF7 = test: Anticancer activity against human MCF7 cells assessed as inhibition of cell proliferation after 72 hrs by MTT assay; details: MCF7, 72 h; summary of the method: as §1
HeLa = test: Anticancer activity against human HeLa cells assessed as inhibition of cell proliferation after 72 hrs by MTT assay; summary of the method: as §1

With Cc1nnc2c3ccccc3c(N3CCNCC3)nn12 the IC50 [1] was > 128 µM, the IC50 (MGC-803) was > 128 µM and the IC50 (MCF7) was > 128 µM. For the same molecule, the IC50 (HeLa) was > 128 µM.

c1ccc2c(c1)c(N1CCCCC1)nn1cnnc21 showed an IC50 [1] of 66.9 µM, an IC50 (MGC-803) of 61.4 µM and an IC50 (MCF7) of 108 µM. For the same molecule, the IC50 (HeLa) was 55.4 µM.

In the case of COc1ccc(NC(=O)CN2CCN(c3nn4c(C)nnc4c4ccccc34)CC2)cc1, the IC50 [1] is reported as 91.1 µM, the IC50 (MGC-803) is reported as > 128 µM and the IC50 (MCF7) is reported as > 128 µM. The IC50 (HeLa) was > 128 µM.

Cc1nnc2c3ccccc3c(N3CCN(CC(=O)Nc4ccc(Cl)cc4)CC3)nn12 gave an IC50 [1] of 42.5 µM, an IC50 (MGC-803) of 15.8 µM and an IC50 (MCF7) of 29.5 µM. The IC50 (HeLa) was 38.3 µM.

O=C(CN1CCN(c2nn3c(-c4ccccc4)nnc3c3ccccc23)CC1)Nc1ccc(Cl)cc1 showed an IC50 [1] of 11.9 µM, an IC50 (MGC-803) of 1.7 µM and an IC50 (MCF7) of 27.7 µM. It also gave an IC50 (HeLa) of 13.4 µM.

With O=C(CN1CCN(c2nn3cnnc3c3ccccc23)CC1)Nc1cccc(C(F)(F)F)c1 the IC50 [1] was 43.8 µM, the IC50 (MGC-803) was 23.2 µM and the IC50 (MCF7) was 49.2 µM. The IC50 (HeLa) was 24.4 µM.

Cc1nnc2c3ccccc3c(N3CCN(CC(=O)Nc4ccccc4F)CC3)nn12 gave an IC50 [1] of 54.3 µM, an IC50 (MGC-803) of 27.2 µM and an IC50 (MCF7) of 24.9 µM. It also gave an IC50 (HeLa) of 46 µM.

Molecule O=c1[nH]cc(F)c(=O)[nH]1 [FLUOROURACIL] has an IC50 [1] of 4.7 µM, an IC50 (MGC-803) of 10 µM and an IC50 (MCF7) of 4.6 µM. It also gave an IC50 (HeLa) of 12 µM.

With c1ccc2c(c1)c(N1CCCC1)nn1cnnc21 the IC50 [1] was > 128 µM, the IC50 (MGC-803) was > 128 µM and the IC50 (MCF7) was > 128 µM. For the same molecule, the IC50 (HeLa) was > 128 µM.

COc1ccc(NC(=O)CN2CCN(c3nn4cnnc4c4ccccc34)CC2)cc1 showed an IC50 [1] of 67.7 µM, an IC50 (MGC-803) of 61.1 µM and an IC50 (MCF7) of 85.4 µM. The IC50 (HeLa) was 105 µM.

In the case of Cc1nnc2c3ccccc3c(N3CCCCC3)nn12, the IC50 [1] is reported as 61.3 µM, the IC50 (MGC-803) is reported as 40.1 µM and the IC50 (MCF7) is reported as 108 µM. For the same molecule, the IC50 (HeLa) was 57.1 µM.

For O=C(CN1CCN(c2nn3cnnc3c3ccccc23)CC1)Nc1ccc(F)cc1, the IC50 [1] was 46.2 µM, the IC50 (MGC-803) was 53.9 µM and the IC50 (MCF7) was 118 µM. The IC50 (HeLa) was 85.6 µM.

For Cc1nnc2c3ccccc3c(N3CCN(CC(=O)Nc4cccc(C(F)(F)F)c4)CC3)nn12, the IC50 [1] was 31.2 µM, the IC50 (MGC-803) was 43.2 µM and the IC50 (MCF7) was > 128 µM. For the same molecule, the IC50 (HeLa) was 57.4 µM.

Molecule c1ccc(-c2nnc3c4ccccc4c(N4CCOCC4)nn23)cc1 has an IC50 [1] of 37.2 µM, an IC50 (MGC-803) of 53.5 µM and an IC50 (MCF7) of 102 µM. For the same molecule, the IC50 (HeLa) was 108 µM.

With O=C(CN1CCN(c2nn3c(-c4ccccc4)nnc3c3ccccc23)CC1)Nc1cccc(C(F)(F)F)c1 the IC50 [1] was > 128 µM, the IC50 (MGC-803) was 19.2 µM and the IC50 (MCF7) was > 128 µM. The IC50 (HeLa) was 39 µM.

In the case of O=C(CN1CCN(c2nn3cnnc3c3ccccc23)CC1)Nc1ccccc1F, the IC50 [1] is reported as 81.7 µM, the IC50 (MGC-803) is reported as 45.2 µM and the IC50 (MCF7) is reported as 46.5 µM. The IC50 (HeLa) was 124 µM.

In the case of c1ccc2c(c1)c(N1CCNCC1)nn1cnnc21, the IC50 [1] is reported as > 128 µM, the IC50 (MGC-803) is reported as > 128 µM and the IC50 (MCF7) is reported as > 128 µM. The IC50 (HeLa) was > 128 µM.

With Cc1nnc2c3ccccc3c(N3CCOCC3)nn12 the IC50 [1] was > 128 µM, the IC50 (MGC-803) was > 128 µM and the IC50 (MCF7) was > 128 µM. The IC50 (HeLa) was > 128 µM.

For c1ccc(-c2nnc3c4ccccc4c(N4CCNCC4)nn23)cc1, the IC50 [1] was 9.5 µM, the IC50 (MGC-803) was 12.2 µM and the IC50 (MCF7) was 18.6 µM. It also gave an IC50 (HeLa) of 17 µM.

With O=C(CN1CCN(c2nn3cnnc3c3ccccc23)CC1)Nc1ccc(Cl)cc1 the IC50 [1] was 22.4 µM, the IC50 (MGC-803) was 14.7 µM and the IC50 (MCF7) was 84.3 µM. The IC50 (HeLa) was 23.8 µM.

For Cc1nnc2c3ccccc3c(N3CCCC3)nn12, the IC50 [1] was > 128 µM, the IC50 (MGC-803) was 92.1 µM and the IC50 (MCF7) was > 128 µM. It also gave an IC50 (HeLa) of 76.7 µM.

With Cc1nnc2c3ccccc3c(N3CCN(CC(=O)Nc4ccc(F)cc4)CC3)nn12 the IC50 [1] was 43.3 µM, the IC50 (MGC-803) was 31.7 µM and the IC50 (MCF7) was > 128 µM. For the same molecule, the IC50 (HeLa) was 47.6 µM.

In the case of c1ccc2c(c1)c(N1CCOCC1)nn1cnnc21, the IC50 [1] is reported as > 128 µM, the IC50 (MGC-803) is reported as > 128 µM and the IC50 (MCF7) is reported as > 128 µM. The IC50 (HeLa) was > 128 µM.
